The test system of assay [1] is Rattus norvegicus. In words: In vivo anti-hyperglycaemic activity of compound in rat sucrose(100 mg/kg, oral gavage) loaded model (SLM) at 100 mg/kg dose. Type of assay: functional. A digest of the protocol: (§1)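 Overnight-fasted male Sprague–Dawley rats, five per group, were bled at baseline and then given the compound at 100 mg/kg by oral gavage. Sucrose (10 gm/kg) was loaded 30 min later. Blood glucose was taken at 30, 60, 90 and 120 min after the load, and % fall was calculated by the AUC method. Values are means of three experiments.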

Assay [2] has as its system Rattus norvegicus. The assay is described as follows: In vivo anti-hyperglycaemic activity of compound in rat sucrose(100 mg/kg, oral gavage) loaded model (SLM) at 100 mg/kg dose; NA = not active. Also noted: dose 100 mg/kg. Type of assay: functional, organism-based. In outline:
as §1

In assay [3] the test system is Rattus norvegicus. In words: In vivo anti-hyperglycaemic activity of compound in rat streptozotocin(60 mg/kg, ip) model (STZ) at 100 mg/kg dose.

Activity calls are given as the source filed them. The rule behind the calls is not given here.

Experimental findings from ChEMBL document CHEMBL1147580, “Antihyperglycemic activity of 2-methyl-3,4,5-triaryl-1H-pyrroles in SLM and STZ models” (2004) are described below.

For `COc1ccc(-c2[nH]c(C)c(-c3ccc(F)cc3)c2-c2ccc(OC)cc2)cc1`, the Blood sugar lowering with Rattus norvegicus [1] came out at 14.7%.

Take `Cc1[nH]c(-c2cccc(Cl)c2)c(-c2cccc(Cl)c2)c1-c1ccc(F)cc1`: the Blood sugar lowering result with Rattus norvegicus [2] was “inactive”.

For the compound `c1ccc(-c2nc(-c3ccccc3)c(-c3ccccc3)nc2-c2ccccc2)cc1`, the Blood sugar lowering in the assay with Rattus norvegicus [1] is 21.9%.

In the assay on Rattus norvegicus [1], `COc1ccc(-c2c(C)[nH]c(-c3ccccc3)c2-c2ccccc2)c(OC)c1` had a Blood sugar lowering of 20.3%.

Take `Cc1[nH]c(-c2ccc(Cl)cc2)c(-c2ccc(Cl)cc2)c1-c1ccc(F)cc1`: in the assay with Rattus norvegicus [2], the Blood sugar lowering result is “inactive”.

As to `Cc1[nH]c(-c2ccccc2)c(-c2ccccc2)c1-c1ccc(F)cc1`, the Blood sugar lowering stood at 34.7% in the assay with Rattus norvegicus [3] and 49.7% in the assay with Rattus norvegicus [1].

In the case of `Cc1[nH]c(-c2ccccc2)c(-c2ccccc2)c1-c1ccccc1F`, in the assay on Rattus norvegicus [2], the Blood sugar lowering result is “inactive”.

Take `COc1ccc(-c2c(C)[nH]c(-c3ccccc3)c2-c2ccccc2)cc1OC`: the Blood sugar lowering is listed as 28.6% in the assay with Rattus norvegicus [3] and 27.8% with Rattus norvegicus [1].

`Cc1[nH]c(-c2ccc(Cl)cc2)c(-c2ccc(Cl)cc2)c1-c1ccccc1F`: the Blood sugar lowering entry in the assay on Rattus norvegicus [2] is “inactive”.

As for `Cc1[nH]c(-c2ccccc2)c(-c2ccccc2)c1-c1cccc(C(F)(F)F)c1`, the Blood sugar lowering in the assay on Rattus norvegicus [3] is 25.1%; in the assay on Rattus norvegicus [1] it was 40.8%.
